The test concerns HEp-2 viability, ATP luminescence (CellTiter-Glo). Briefly: cytotoxicity in uninfected HEp-2 cells, dose response, cytotoxicity control for RSV inhibitor project, cell-based, CellTiter-Glo, synthesized compounds, set 7 (AID 504674). Put shortly:
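Times: compound exposure of 6 days at 37 °C, 5% CO2 / System: HEp-2 human cell line, cell viability / Amount: 10,595 HEp-2 cells per well / Detection: CellTiter-Glo luminescence / Evaluation: % viability versus median cell-only wells, CC50 from 4-parameter fit bounded 0–100 / Doses: 8-point twofold dilution series, 50 to 0.39 µM, 0.5% DMSO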

Activity calls are given as the source filed them.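 The calls were made as follows: active = cell viability under 70% at any tested concentration, a measure not printed in our tables; inactive = the rest.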

For the compound `COc1ccc(C)c(NC(=O)[C@@H]2CCCN2S(=O)(=O)c2cccc3cccnc23)c1`, the CC50 was > 50 µM (inactive). Under `COCCCNC(=O)c1ccc(Cn2c(=O)c3ccc(C)cc3n(Cc3ccc(C)cc3)c2=O)cc1` stands > 50 µM (inactive).

Turning to `O=C(NCc1cccc(Cl)c1)C1CCN(S(=O)(=O)c2cccc3nonc23)CC1`, the CC50 is > 50 µM (inactive). The value for `Cc1ccc(Cn2c(=O)n(Cc3ccc(C(=O)NC4CCCCC4)cc3)c(=O)c3ccccc32)cc1` was > 50 µM (inactive). For the compound `Cc1ccc(Cl)cc1NC(=O)[C@@H]1CCCN1S(=O)(=O)c1cccc2cccnc12`, the CC50 was 13 µM. Regarding `Cc1ccc(CNC(=O)C2CCN(S(=O)(=O)c3cccc4nonc34)CC2)c(C)c1`, the CC50 was > 50 µM (inactive). The value for `O=C(NCc1ccc(Cl)cc1)C1CCN(S(=O)(=O)c2cccc3nonc23)CC1` was > 50 µM (inactive); that for `Cc1ccc(Cn2c(=O)n(Cc3ccc(C(=O)N4CCOCC4)cc3)c(=O)c3ccccc32)cc1` was 16.6 µM; that for `Cc1ccc(NC(=O)[C@@H]2CCCN2S(=O)(=O)c2cccc3nonc23)c(C)c1` was > 50 µM (inactive). The value for `COc1ccccc1NC(=O)[C@@H]1CCCN1S(=O)(=O)c1cccc2nonc12` was > 50 µM (inactive). Under `Cc1ccc(Cn2c(=O)n(Cc3ccc(C(=O)N(C)C)cc3)c(=O)c3ccccc32)cc1` stands 11 µM; under `Cc1ccc(Cn2c(=O)n(Cc3ccc(C(=O)N4CCCCC4)cc3)c(=O)c3ccccc32)cc1`, 5.12 µM; under `Cc1ccc(Cn2c(=O)n(Cc3ccc(C(=O)N4CCCC4)cc3)c(=O)c3ccccc32)cc1`, 4.6 µM. `COCCCNC(=O)c1ccc(Cn2c(=O)c3ccc(C(F)(F)F)cc3n(Cc3ccc(C)cc3)c2=O)cc1`: the CC50 is > 50 µM (inactive). The value for `COCCNC(=O)c1ccc(Cn2c(=O)c3ccccc3n(Cc3ccc(C)cc3)c2=O)cc1` was > 50 µM (inactive).

In the case of `COCCCNC(=O)c1ccc(Cn2c(=O)c3ccc(OC)cc3n(Cc3ccc(C)cc3)c2=O)cc1`, the CC50 was 11.7 µM.

A word on the CC50: it is the concentration at which the toxic effect on the cells reaches its halfway point.
